Source: ChEMBL document CHEMBL1932946, “Design, synthesis and anticonvulsant evaluation of novel N-(4-substituted phenyl)-2-[4-(substituted) benzylidene]-hydrazinecarbothio amides” (Eur J Med Chem, 2012)
Blank lines part the entries; values can stand above or below the molecule they belong to. Activity calls are given as the source filed them.

How the values were obtained:
Mus musculus [1] = test: Anticonvulsant activity in ip dosed albino CF-1 mouse assessed as protection against maximal electroshock-induced seizures after 0.5 hrs; format: functional; details: albino CF-1, ip, read-out: MED
How it was run: (§1)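 Male CF-1 mice (18–25 g) received compound suspended in 0.5% methyl cellulose, i.p. at 30, 100 or 300 mg/kg. A 60 Hz alternating current (50 mA, 0.2 s) was delivered through corneal electrodes primed with 0.5% tetracaine HCl. Protection was defined as abolition of the hind limb tonic extensor component. The value reported is the minimum dose active in half or more of mice.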

Mus musculus [2] = test: Anticonvulsant activity in ip dosed albino CF-1 mouse assessed as protection against maximal electroshock-induced seizures after 2 hrs; format: functional; details: albino CF-1, ip, read-out: MED; how it was run: as §1
Mus musculus [3] = test: Anticonvulsant activity in ip dosed albino CF-1 mouse assessed as protection against maximal electroshock-induced seizures after 4 hrs; format: functional; details: albino CF-1, ip, read-out: MED
How it was run: (§2)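 Male CF-1 albino mice (18–25 g) dosed i.p. at 30, 100 and 300 mg/kg as suspension in 0.5% methyl cellulose. 60 Hz alternating current, 50 mA, delivered 0.2 s via corneal electrodes primed with 0.5% tetracaine HCl electrolyte. Protection = abolition of hind limb tonic extensor component. Value reported is the minimum dose active in half or more of mice.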

Mus musculus [4] = test: Anticonvulsant activity in albino CF-1 mouse assessed as protection against subcutaneous metrazol-induced seizure at 300 mg/kg, ip after 0.5 hrs; format: functional, organism-based; design: dose 300 mg/kg
How it was run: (§3)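 Mice (male CF-1 albino, 18–25 g) pretreated i.p. with 30, 100 or 300 mg/kg in 0.5% methyl cellulose. Metrazol, at a dose convulsing 97% of animals, injected subcutaneously into the loose skin fold at the midline of the neck. Animals isolated and watched for 30 min for absence of seizure. Minimum dose active in half or more of mice recorded.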

Mus musculus [5] = test: Anticonvulsant activity in albino CF-1 mouse assessed as protection against subcutaneous metrazol-induced seizure at 300 mg/kg, ip after 4 hrs; format: functional, organism-based; design: dose 300 mg/kg; how it was run: as §3
Mus musculus [6] = test: Neurotoxicity in albino CF-1 mouse assessed as minimum motor impairment at 300 mg/kg, ip after 0.5 hrs by rotarod test; format: toxicity, organism-based; design: dose 300 mg/kg, route intraperitoneal; details: in vivo
How it was run: (§4)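 Minimal motor impairment assessed in male CF-1 albino mice (18–25 g) at 0.5 and 4 h after i.p. doses of 30, 100 and 300 mg/kg, given in 0.5% methyl cellulose. Minimum dose toxic in half or more of mice recorded.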

Mus musculus [7] = test: Neurotoxicity in albino CF-1 mouse assessed as minimum motor impairment at 300 mg/kg, ip after 4 hrs by rotarod test; format: toxicity, organism-based; design: dose 300 mg/kg, route intraperitoneal; details: in vivo; how it was run: as §4
Mus musculus [8] = test: Anticonvulsant activity in albino CF-1 mouse assessed as protection against 6 Hz psychomotor seizure at 100 mg/kg, ip after 0.25 hrs by minimal clonic seizure test; format: functional
How it was run: (§5)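 Male CF-1 albino mice (18–25 g) given compound i.p., suspended in 0.5% methyl cellulose, 100 mg/kg in screen. Four mice per time point challenged at 0.25, 0.5, 1.0, 2.0 and 4.0 h via corneal electrodes (32 mA, 3 s, 6 Hz). Protection = absence of psychomotor seizure (minimal clonic phase, automatistic behaviours). Scored as animals protected/tested.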

Mus musculus [9] = test: Anticonvulsant activity in albino CF-1 mouse assessed as protection against 6 Hz psychomotor seizure at 100 mg/kg, ip after 0.5 hrs by minimal clonic seizure test; format: functional; details: route intraperitoneal; how it was run: as §5
Mus musculus [10] = test: Anticonvulsant activity in albino CF-1 mouse assessed as protection against 6 Hz psychomotor seizure at 100 mg/kg, ip after 1 hr by minimal clonic seizure test; format: functional; how it was run: as §5
Mus musculus [11] = test: Anticonvulsant activity in albino CF-1 mouse assessed as protection against 6 Hz psychomotor seizure at 100 mg/kg, ip after 2 hrs by minimal clonic seizure test; format: functional; how it was run: as §5
Mus musculus [12] = test: Anticonvulsant activity in albino CF-1 mouse assessed as protection against 6 Hz psychomotor seizure at 100 mg/kg, ip after 4 hrs by minimal clonic seizure test; format: functional, organism-based; design: dose 100 mg/kg; how it was run: as §5
Rattus norvegicus [13] = test: Acute toxicity in albino Sprague-Dawley rat pilocarpine-induced status prevention model at 100 mg/kg, ip measured 0.25 hrs post pilocarpine challenge; format: organism-based; design: dose 100 mg/kg, route intraperitoneal; details: in vivo
How it was run: (§6)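 Acute motor-impairment screen in the PISP programme, using male Sprague Dawley rats. Compound was suspended in 0.5% methyl cellulose and given i.p. at 100, 300 or 600 mg/kg. Two rats were used per dose. Behaviour was closely observed and recorded over a 4 h period at 0.25, 0.5, 1.0, 2.0 and 4.0 h. The result is scored as number toxic over number tested.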

Rattus norvegicus [14] = test: Acute toxicity in albino Sprague-Dawley rat pilocarpine-induced status prevention model at 100 mg/kg, ip measured 0.5 hrs post pilocarpine challenge; format: organism-based; design: dose 100 mg/kg, route intraperitoneal; details: in vivo; how it was run: as §6
Rattus norvegicus [15] = test: Acute toxicity in albino Sprague-Dawley rat pilocarpine-induced status prevention model at 100 mg/kg, ip measured 1 hr post pilocarpine challenge; format: organism-based; design: dose 100 mg/kg, route intraperitoneal; details: in vivo; how it was run: as §6
Rattus norvegicus [16] = test: Acute toxicity in albino Sprague-Dawley rat pilocarpine-induced status prevention model at 100 mg/kg, ip measured 2 hrs post pilocarpine challenge; format: organism-based; design: dose 100 mg/kg, route intraperitoneal; details: in vivo; how it was run: as §6
Rattus norvegicus [17] = test: Acute toxicity in albino Sprague-Dawley rat pilocarpine-induced status prevention model at 100 mg/kg, ip measured 4 hrs post pilocarpine challenge; format: organism-based; design: dose 100 mg/kg, route intraperitoneal; details: in vivo; how it was run: as §6
Rattus norvegicus [18] = test: Acute toxicity in albino Sprague-Dawley rat pilocarpine-induced status prevention model at 300 mg/kg, ip measured 0.25 hrs post pilocarpine challenge; format: organism-based; design: dose 300 mg/kg, route intraperitoneal; details: in vivo; how it was run: as §6
Rattus norvegicus [19] = test: Acute toxicity in albino Sprague-Dawley rat pilocarpine-induced status prevention model at 300 mg/kg, ip measured 4 hrs post pilocarpine challenge; format: organism-based; design: dose 300 mg/kg, route intraperitoneal; details: in vivo; how it was run: as §6
Rattus norvegicus [20] = test: Acute toxicity in albino Sprague-Dawley rat pilocarpine-induced status prevention model at 300 mg/kg, ip measured 2 hrs post pilocarpine challenge; format: organism-based; design: dose 300 mg/kg, route intraperitoneal; details: in vivo; how it was run: as §6
Rattus norvegicus [21] = test: Acute toxicity in albino Sprague-Dawley rat pilocarpine-induced status prevention model at 600 mg/kg, ip measured 4 hrs post pilocarpine challenge; format: organism-based; design: dose 600 mg/kg, route intraperitoneal; details: in vivo; how it was run: as §6
[22] = Octanol-phosphate buffer partition coefficient, log P of the compound at 5 mg after 24 hrs by UV spectroscopic analysis; format: physicochemical
How it was run: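 5 mg compound added to 10 mL octanol plus 10 mL phosphate buffer in a stoppered tube. Mixture shaken mechanically 24 h at room temperature, then left 6 h in a separating funnel to equilibrate.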

Rattus norvegicus [23] = test: Acute toxicity in albino Sprague-Dawley rat pilocarpine-induced status prevention model at 300 mg/kg, ip measured 1 hr post pilocarpine challenge; format: organism-based; design: dose 300 mg/kg, route intraperitoneal; details: in vivo; how it was run: as §6
Rattus norvegicus [24] = test: Acute toxicity in albino Sprague-Dawley rat pilocarpine-induced status prevention model at 300 mg/kg, ip measured 0.5 hrs post pilocarpine challenge; format: organism-based; design: dose 300 mg/kg, route intraperitoneal; details: in vivo; how it was run: as §6
Rattus norvegicus [25] = test: Acute toxicity in albino Sprague-Dawley rat pilocarpine-induced status prevention model at 600 mg/kg, ip measured 0.25 hrs post pilocarpine challenge; format: organism-based; design: dose 600 mg/kg, route intraperitoneal; details: in vivo; how it was run: as §6
Rattus norvegicus [26] = test: Acute toxicity in albino Sprague-Dawley rat pilocarpine-induced status prevention model at 600 mg/kg, ip measured 0.5 hrs post pilocarpine challenge; format: organism-based; design: dose 600 mg/kg, route intraperitoneal; details: in vivo; how it was run: as §6
Rattus norvegicus [27] = test: Acute toxicity in albino Sprague-Dawley rat pilocarpine-induced status prevention model at 600 mg/kg, ip measured 1 hr post pilocarpine challenge; format: organism-based; design: dose 600 mg/kg, route intraperitoneal; details: in vivo; how it was run: as §6
Rattus norvegicus [28] = test: Acute toxicity in albino Sprague-Dawley rat pilocarpine-induced status prevention model at 600 mg/kg, ip measured 2 hrs post pilocarpine challenge; format: organism-based; design: dose 600 mg/kg, route intraperitoneal; details: in vivo; how it was run: as §6
Mus musculus [29] = test: Anticonvulsant activity in albino CF-1 mouse assessed as protection against maximal electroshock-induced seizures at 300 mg/kg, ip after 0.5 hrs; format: functional, organism-based; design: dose 300 mg/kg; how it was run: as §2
Mus musculus [30] = test: Anticonvulsant activity in albino CF-1 mouse assessed as protection against maximal electroshock-induced seizures at 300 mg/kg, ip after 2 hrs; format: functional, organism-based; design: dose 300 mg/kg; how it was run: as §2

Compound: O=C1NC(=O)C(c2ccccc2)(c2ccccc2)N1 [PHENYTOIN]
minimal effective dose (Mus musculus [1]): 30 mg/kg
minimal effective dose (Mus musculus [2]): 30 mg/kg
minimal effective dose (Mus musculus [3]): 30 mg/kg
Activity (Mus musculus [4]): inactive
Activity (Mus musculus [5]): inactive

Compound: Cc1cc(Oc2ccc(/C=N/NC(=S)Nc3ccc(Br)cc3)cc2)ccc1Cl
Activity (Mus musculus [6]): Non-toxic
Activity (Mus musculus [7]): Non-toxic
Activity (Mus musculus [8]): Active
Activity (Mus musculus [9]): 75%
Activity (Mus musculus [10]; route intraperitoneal): 50%
Activity (Mus musculus [11]; route intraperitoneal): 50%
Activity (Mus musculus [12]): inactive
Activity (Rattus norvegicus [13]): Non-toxic
Activity (Rattus norvegicus [14]): Non-toxic
Activity (Rattus norvegicus [15]): Non-toxic
Activity (Rattus norvegicus [16]): Non-toxic
Activity (Rattus norvegicus [17]): Non-toxic
Activity (Rattus norvegicus [18]): Non-toxic
Activity (Rattus norvegicus [19]): Non-toxic
Activity (Rattus norvegicus [20]): Non-toxic
Activity (Rattus norvegicus [21]): Non-toxic
logP at 24 h [22]: 7.89
Activity (Rattus norvegicus [23]): Non-toxic
Activity (Rattus norvegicus [24]): Non-toxic
Activity (Rattus norvegicus [25]): Non-toxic
Activity (Rattus norvegicus [26]): Non-toxic
Activity (Rattus norvegicus [27]): Non-toxic
Activity (Rattus norvegicus [28]): Non-toxic

logP at 24 h [22]: 6.53
Compound: S=C(N/N=C/c1ccc(Oc2ccc(Br)cc2)cc1)Nc1ccc(Br)cc1
Activity (Mus musculus [29]): inactive
Activity (Mus musculus [30]): inactive
minimal effective dose (Mus musculus [3]): 300 mg/kg
Activity (Mus musculus [4]): inactive
Activity (Mus musculus [5]): inactive
Activity (Mus musculus [6]): Non-toxic
Activity (Mus musculus [7]): Non-toxic
Activity (Mus musculus [8]): inactive
Activity (Mus musculus [9]): 75%
Activity (Mus musculus [10]): inactive
Activity (Mus musculus [11]): inactive
Activity (Mus musculus [12]): inactive
